RGS4 act: RGS4 potentiators or activators, primary screen, cell-based, HEK293 M3R inducible RGS4, calcium flux; carbachol calcium flux Fluo4; active compounds read low; B-score at 10 µM; 310,000 compounds, 0.92% hits;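 active = B-score of the integrated calcium signal more than 4 SD below the library mean, with starting fluorescence not abnormally high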;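 also: negative B-score means reduced calcium response which marks RGS4 activation or potentiation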
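Test system: HEK293 cells with stable M3R and inducible RGS4; also added: carbachol at ECmax as muscarinic agonist stimulus; schedule: dye loading 30 min 37 °C, buffer rest 30 min RT; technique: kinetic calcium fluorescence imaging with Fluo4-AM dye, 2 µM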
MrgX1 ag: agonists of human MrgX1 receptor, primary screen, HEK293 cells, Fluo-4 calcium flux; Mas-related G-protein coupled receptor member X1 (Homo sapiens), Q96LB2; Fluo-4 calcium fluorescence, agonist mode; active compounds read high; B-score at 10 µM; 310,000 compounds, 0.44% hits; AID 588627, 2011;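 active = calcium response B-score plate-corrected fluorescence ratio at least 3 library SD, with starting fluorescence B-score inside 5 SD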
Target sequence (Q96LB2 whole entry, looked up): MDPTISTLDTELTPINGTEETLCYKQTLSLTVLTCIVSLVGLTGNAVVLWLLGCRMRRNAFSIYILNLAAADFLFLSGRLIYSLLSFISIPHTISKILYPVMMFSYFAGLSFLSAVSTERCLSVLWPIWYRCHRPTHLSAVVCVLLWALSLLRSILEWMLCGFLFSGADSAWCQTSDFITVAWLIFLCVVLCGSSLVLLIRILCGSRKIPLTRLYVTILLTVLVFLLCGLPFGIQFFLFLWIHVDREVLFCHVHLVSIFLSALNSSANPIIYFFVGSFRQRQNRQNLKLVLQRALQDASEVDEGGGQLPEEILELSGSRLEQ
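Material – MrgX1-expressing HEK293 cells · Input – 15,000 cells seeded per well · Dosing – compound as first of three additions · Times – overnight seeding, then 1 h dark dye loading · Measured by – kinetic Fluo-4 NW fluorescence of intracellular calcium · Read-out – B-scored fluorescence response ratio · Benchmarks – positive and negative control wells on each plate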
MrgX1 antagonist: antagonists of human MrgX1 receptor, primary screen, HEK293 cells, Fluo-4 calcium flux | Mas-related G-protein coupled receptor member X1 (Homo sapiens), Q96LB2 | BAM8-22 antagonism; active compounds read low | B-score at 10 µM | 310,000 compounds, 1.3% hits | AID 588676, 2011;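 active = calcium-response B-score plate-corrected more than 3 library SD below zero, starting fluorescence within 5 deviations, no agonist response on first addition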;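 also: peak minus trough fluorescence over baseline after final BAM8-22 challenge near maximal dose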
RGS4 block: RGS4 inhibitors, primary screen, cell-based, HEK293 M3R inducible RGS4, calcium flux; Regulator of G-protein signaling 4 (Homo sapiens), P49798; Fluo-4 calcium flux; active compounds read high; triggered by carbachol at its EC20; B-score at 10 µM; 310,000 compounds, 0.45% hits; AID 463165, 2010;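 active = B-score, a plate-corrected calcium signal, over three deviations above library mean, with baseline fluorescence within five deviations of library mean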;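 also: RGS4 expression induced by doxycycline in cells with stable M3 receptor; B-score is computed from the integrated fluorescence ratio over baseline after carbachol; higher B-score means a larger calcium signal and so more RGS4 inhibition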
Target sequence (P49798 whole entry, looked up): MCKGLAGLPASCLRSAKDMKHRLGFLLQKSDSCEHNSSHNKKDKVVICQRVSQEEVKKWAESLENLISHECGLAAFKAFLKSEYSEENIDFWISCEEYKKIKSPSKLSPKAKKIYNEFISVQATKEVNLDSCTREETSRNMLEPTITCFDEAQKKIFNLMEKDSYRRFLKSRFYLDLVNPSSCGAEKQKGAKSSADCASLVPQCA
MrgX1 allo act: positive allosteric modulators of MrgX1, primary screen, HEK293 cells, Fluo-4 calcium flux; Mas-related G-protein coupled receptor member X1 (Homo sapiens), Q96LB2; FDSS; active compounds read high; B-score at 10 µM; 310,000 compounds, 0.63% hits;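 active = plate-corrected calcium response at least 3 library SD above typical, normal starting fluorescence, not activating the receptor alone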;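 also: compound read alongside a low EC10 to EC30 dose of BAM8-22 agonist; peak minus trough fluorescence over baseline measured at the second addition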
* marks the source's active call; other numbers are inactive results. Only some compounds are listed: those with a hit (about 3.5% of all), similar ones and a draw of the others.

Screening C/C(=N\N=C1\NC(=O)CC(C(=O)O)S1)c1ccc(F)cc1 (centres undefined) returned RGS4 act inactive, MrgX1 ag inactive, MrgX1 antagonist inactive, RGS4 block inactive and MrgX1 allo act inactive.
`CCc1cc2c(=O)n(Cc3ccco3)c(SCC(=O)N3CCCc4ccccc43)nc2s1` gave RGS4 act inactive, MrgX1 ag inactive, MrgX1 antagonist inactive, RGS4 block inactive and MrgX1 allo act inactive.
`CC(C)CSC1=NSC2=NC(=O)/C(=C\c3ccccc3)C(=N)N12` gave RGS4 act inactive, MrgX1 ag 27*, MrgX1 antagonist inactive, RGS4 block inactive and MrgX1 allo act inactive.
For Cc1ccc(S(=O)(=O)Nc2ccccc2CNc2cccc(C)n2)cc1 the results were RGS4 act inactive, MrgX1 ag inactive, MrgX1 antagonist inactive, RGS4 block inactive and MrgX1 allo act inactive.
For CCOc1ccc(CN2CCCC(CO)(Cc3ccccc3F)C2)cc1 (centres undefined) the results were RGS4 act inactive, MrgX1 ag 64*, MrgX1 antagonist inactive, RGS4 block inactive and MrgX1 allo act inactive.
`C(#Cc1ccccc1)C[N+]1(CC#Cc2ccccc2)CCCCC1` gave RGS4 act -8.6*, MrgX1 ag inactive, MrgX1 antagonist inactive, RGS4 block inactive and MrgX1 allo act inactive.
Screening O=Nc1c(-c2cccc([N+](=O)[O-])c2)nc2ncccn12 returned RGS4 act inactive, MrgX1 ag inactive, MrgX1 antagonist inactive, RGS4 block 6.2* and MrgX1 allo act inactive.
`c1ccc(CCc2nc(-c3ccccc3)no2)cc1` gave RGS4 act inactive, MrgX1 ag inactive, MrgX1 antagonist inactive, RGS4 block inactive and MrgX1 allo act inactive.
For Cc1ccc(S(=O)(=O)N2CCC(=O)N(C(COCc3cccc(C(F)(F)F)c3)Cc3ccccc3)CC2)cc1 (centres undefined) the results were RGS4 act inactive, MrgX1 ag inactive, MrgX1 antagonist -4.5*, RGS4 block inactive and MrgX1 allo act inactive.
For CCCCC[C@H](O)/C=C/[C@H]1[C@H](O)CC(=O)[C@@H]1CCCCCCC(=O)O the results were RGS4 act inactive, MrgX1 ag 30*, MrgX1 antagonist inactive, RGS4 block 6.4* and MrgX1 allo act inactive.
For COc1ccc(C(=O)N2CCCc3ccccc32)cc1 the results were RGS4 act inactive, MrgX1 ag inactive, MrgX1 antagonist inactive, RGS4 block inactive and MrgX1 allo act inactive.
For COc1ccc(NC(=O)c2cc(-c3cccs3)on2)cc1 the results were RGS4 act inactive, MrgX1 ag inactive, MrgX1 antagonist inactive, RGS4 block inactive and MrgX1 allo act inactive.
For COCCCNC(=O)c1ccc(NC(C)=O)cc1 the results were RGS4 act inactive, MrgX1 ag inactive, MrgX1 antagonist inactive, RGS4 block inactive and MrgX1 allo act inactive.
For CC1=NN(c2ccccc2)C(=O)/C1=C/c1cccs1 the results were RGS4 act inactive, MrgX1 ag inactive, MrgX1 antagonist inactive, RGS4 block inactive and MrgX1 allo act inactive.
Screening O=C(CSc1nnc(CCc2ccccc2)n1-c1ccc(Cl)cc1)NCc1ccccc1 returned RGS4 act inactive, MrgX1 ag inactive, MrgX1 antagonist -4.8*, RGS4 block inactive and MrgX1 allo act inactive.
O=C(Nc1ccc(C(=O)O)cc1)/C(=C\C=C\c1ccccc1)NC(=O)c1ccccc1Br was read as RGS4 act -7.7*, MrgX1 ag inactive, MrgX1 antagonist inactive, RGS4 block inactive and MrgX1 allo act inactive.
Screening COc1ccccc1NC(=O)c1cc2ccccc2o/c1=N\O returned RGS4 act inactive, MrgX1 ag inactive, MrgX1 antagonist inactive, RGS4 block 11* and MrgX1 allo act inactive.
C/C(=N\NC(=O)c1ccncc1)c1cccc(NC(=O)c2ccc(C(C)(C)C)cc2)c1 was read as RGS4 act inactive, MrgX1 ag inactive, MrgX1 antagonist inactive, RGS4 block inactive and MrgX1 allo act inactive.
COc1cc(C(C[N+](=O)[O-])c2c(C)cc3ccccn23)ccc1O (centres undefined) was read as RGS4 act inactive, MrgX1 ag inactive, MrgX1 antagonist inactive, RGS4 block inactive and MrgX1 allo act inactive.
CN(C)CCCN(C(=O)c1ccc(C(=O)c2ccccc2)cc1)c1nc2cc3c(cc2s1)OCCO3 was read as RGS4 act -8.8*, MrgX1 ag inactive, MrgX1 antagonist inactive, RGS4 block inactive and MrgX1 allo act inactive.
O=C1CC(c2ccccc2)CC(O)=C1C=NCCc1ccccc1 (centres undefined) was read as RGS4 act inactive, MrgX1 ag inactive, MrgX1 antagonist inactive, RGS4 block inactive and MrgX1 allo act 11*.
`Cc1ccc(S(=O)(=O)NCCc2nnc(SCc3cccnc3)n2C)cc1` gave RGS4 act inactive, MrgX1 ag inactive, MrgX1 antagonist inactive, RGS4 block inactive and MrgX1 allo act inactive.
For COc1ccc(/C=C2/C(=N)N3N=C(CC(=O)N4CCCC4)SC3=NC2=O)cc1 the results were RGS4 act inactive, MrgX1 ag 35*, MrgX1 antagonist inactive, RGS4 block inactive and MrgX1 allo act inactive.
`CC(C)C(Nc1ccc(C(F)(F)F)cc1[N+](=O)[O-])C(=O)O` (centres undefined) gave RGS4 act inactive, MrgX1 ag inactive, MrgX1 antagonist inactive, RGS4 block inactive and MrgX1 allo act inactive.
`COC(=O)C1=C(C)OC(N)=C(C#N)C1c1cc2cc(C)ccc2nc1Cl` (centres undefined) gave RGS4 act inactive, MrgX1 ag inactive, MrgX1 antagonist inactive, RGS4 block inactive and MrgX1 allo act inactive.
Cc1ccc(OCCn2ccnc2)c([N+](=O)[O-])c1 was read as RGS4 act inactive, MrgX1 ag inactive, MrgX1 antagonist inactive, RGS4 block inactive and MrgX1 allo act 11*.
COC(=O)NC(=S)N1CCOCC1 was read as RGS4 act inactive, MrgX1 ag inactive, MrgX1 antagonist inactive, RGS4 block inactive and MrgX1 allo act inactive.
O=C(NCCNC(=O)c1cnccn1)c1cccc(Cl)c1 was read as RGS4 act inactive, MrgX1 ag inactive, MrgX1 antagonist inactive, RGS4 block inactive and MrgX1 allo act inactive.

Source: PubChem BioAssay
